Laboratory results published in ChEMBL document CHEMBL3112542, “Synthesis of triazole-functionalized 2-DOS analogues and their evaluation as A-site binders” (Bioorg Med Chem Lett, 2014).
pEC50, pIC50: −log10 of the molar value. In brackets after ≈: the same amount, converted by molar mass.

How the values were obtained:
Pseudomonas aeruginosa = assay: Antimicrobial activity against Pseudomonas aeruginosa ATCC 27853 after 18 hrs by microdilution method; assay type: functional; conditions: ATCC 27853, 18 h
Staphylococcus aureus = assay: Antimicrobial activity against Staphylococcus aureus ATCC 29213 after 18 hrs by microdilution method; assay type: functional; conditions: ATCC 29213, 18 h
Escherichia coli = assay: Antimicrobial activity against Escherichia coli ATCC 25922 after 18 hrs by microdilution method; assay type: functional; conditions: ATCC 25922, 18 h
[1] = Binding affinity to Escherichia coli rRNA A site after 30 mins by luciferase transcription/translation assay
How it was run: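 Coupled bacterial transcription-translation run in E. coli extract. IC50 taken from 2 replicate experiments per compound, each in duplicate (14%).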

[2] = Binding affinity to 2AP-labeled duplex RNA oligonucleotide ribosomal decoding site (unknown origin) by fluorescence spectrophotometry; conditions: for pEC50: read-out: EC50
How it was run: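 Decoding-site RNA model oligonucleotide with 2-aminopurine replacing flexible A1492. Binding followed by enhancement of 2AP fluorescence emission. Values averaged from 3 replicate experiments per compound (10%).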

`N[C@H]1C[C@@H](n2cc(CO)nn2)[C@H](O)[C@@H](O)[C@@H]1O` showed an MIC (Pseudomonas aeruginosa) of over 700 µg/mL, an MIC (Staphylococcus aureus) of 88 µg/mL (≈ 360 µM) and an MIC (Escherichia coli) of over 700 µg/mL. For the same molecule, the pIC50 [1] was 3.33 and the EC50 [2] was “Not Active”.

Molecule `NCC[C@H](O)C(=O)N[C@H]1C[C@@H](N)[C@H](O)[C@@H](O)[C@@H]1O` has an MIC (Pseudomonas aeruginosa) of over 840 µg/mL, an MIC (Staphylococcus aureus) of 52.5 µg/mL (≈ 199 µM) and an MIC (Escherichia coli) of over 840 µg/mL. The pIC50 [1] was 3.32 and the pEC50 [2] was 5.06.

Work on `NCC[C@H](O)C(=O)N[C@H]1C[C@@H](n2cc(CO)nn2)[C@H](O)[C@@H](O)[C@@H]1O` yielded an MIC (Pseudomonas aeruginosa) of over 1000 µg/mL, an MIC (Staphylococcus aureus) of 60 µg/mL (≈ 174 µM) and an MIC (Escherichia coli) of over 1000 µg/mL. For the same molecule, the pIC50 [1] was 4.18 and the EC50 [2] was “Not Active”.

For `NCCCC(=O)N[C@H]1C[C@@H]2[C@H](OCc3cnnn32)[C@@H](O)[C@@H]1O`, the MIC (Pseudomonas aeruginosa) was over 870 µg/mL, the MIC (Staphylococcus aureus) was 109 µg/mL (≈ 350 µM) and the MIC (Escherichia coli) was over 870 µg/mL. The pIC50 [1] was 4.26 and the pEC50 [2] was 4.65.

Work on `NCC[C@H](O)C(=O)N[C@H]1C[C@@H]2[C@H](OCc3cnnn32)[C@@H](O)[C@@H]1O` yielded an MIC (Pseudomonas aeruginosa) of over 820 µg/mL, an MIC (Staphylococcus aureus) of 102 µg/mL (≈ 312 µM) and an MIC (Escherichia coli) of over 820 µg/mL. The pIC50 [1] was 3.98 and the pEC50 [2] was 7.77.

Molecule `N[C@@H]1C[C@H](N)[C@@H](O)[C@H](OCc2cn(CCO)nn2)[C@H]1OCC(=O)N1CCCCC1` has an MIC (Pseudomonas aeruginosa) of over 1000 µg/mL, an MIC (Staphylococcus aureus) of 129 µg/mL (≈ 313 µM) and an MIC (Escherichia coli) of over 1000 µg/mL. It also gave a pIC50 [1] of 3.14 and a pEC50 [2] of 5.52.

Molecule `N[C@@H]1C[C@H](NC(=O)NCCO)[C@@H](O)[C@H](OCC(=O)N2CCOCC2)[C@H]1OCc1cn(CCO)nn1` has an MIC (Pseudomonas aeruginosa) of 157 µg/mL (≈ 313 µM), an MIC (Staphylococcus aureus) of 78 µg/mL (≈ 156 µM) and an MIC (Escherichia coli) of 235 µg/mL (≈ 469 µM). The pIC50 [1] was 4.65 and the pEC50 [2] was 4.21.

`N[C@H]1C[C@@H]2[C@H](OCc3cnnn32)[C@@H](O)[C@@H]1O` (single isomer, unassigned) showed an MIC (Pseudomonas aeruginosa) of 283 µg/mL (≈ 1250 µM), an MIC (Staphylococcus aureus) of over 565 µg/mL and an MIC (Escherichia coli) of 283 µg/mL (≈ 1250 µM). For the same molecule, the pIC50 [1] was 3.50 and the pEC50 [2] was 4.28.
